The values below come from ChEMBL document CHEMBL1145781, “Synthesis and structure-activity relationships of 5-amino-6-fluoro-1-[(1R,2S)-2-fluorocyclopropan-1-yl]-8-methylquinolonecarboxylic acid antibacterials having fluorinated 7-[(3R)-3-(1-aminocyclopropan-1-yl)pyrrolidin-1-yl] substituents” (J Med Chem, 2003).

Usually MIC50 stands for the lowest concentration that inhibits either 50% of growth or 50% of the strains tested, depending on the study. The term MIC90 denotes the lowest concentration that inhibits either 90% of growth or 90% of the strains tested, depending on the study. Read a high MIC90 as weaker potency. As a reminder, the MIC is the lowest concentration found to suppress growth. Read a high MIC as weaker potency.

Each structure is given as a SMILES string. Values after ≈ are worked out from the molar mass of the structure shown. *1 amine or outer side, *2 acyl side, *3 side chain or, on linkers, in order; H or OH if unused. Where a SMILES comes first, the peptide text is derived from it. Bridges are numbered along the chain shown (N, C = ends). [ ]: non-standard residue; d: D form. The star is where a group is joined. X1 = O=C1C[C@@H](C(=O)[*:2])N([*:1])C[C@H]1CS[C@@H]1CN2CCC1CC2; NMePhe(4-NMe2) = CN[C@@H](Cc1ccc(N(C)C)cc1)C(=O)O; Picolinoyl(3-OH) = O=C(c1ncccc1O)*; Phg = N[C@H](C(=O)O)c1ccccc1; dAbu = CC[C@@H](N)C(=O)O

Common to all, as to format: functional
For test [1], the system named is Streptococcus pneumoniae. Description: Antibacterial activity was determined against clinically isolated penicillin resistant Streptococcus pneumoniae (PRSP) strains (50 strains).
In test [2] the test system is Enterococcus sp. Description: Antibacterial activity was determined against clinically isolated vancomycin-A resistant Enterococci (VRE) strains (33 strains). Put shortly:
(§1)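 Twofold broth microdilution in Mueller–Hinton broth, inoculum about 10^5 CFU per well. Plates incubated 18 h at 37 °C. MIC taken as the lowest concentration preventing visible growth. Organisms were clinical resistant Gram-positive isolates.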

Test [3] concerns Enterococcus sp. Description: Antibacterial activity was determined against clinically isolated vancomycin-B resistant Enterococci (VRE) strains (10 strains). In a few lines:
as §1

Test [4] relates to Staphylococcus aureus. Description: Antibacterial activity was determined against clinically isolated Levofloxacin-methicillin resistant Staphylococcus aureus (LVFX-r MRSA) strains (74 strains).
Test [5] deals with Staphylococcus aureus. As to the kind of experiment: Antibacterial activity was determined against clinically isolated Levofloxacin-methicillin resistant Staphylococcus aureus (LVFX-r MRSA) strains (74 strains); Range= 0.5-128 ug/mL. Put shortly:
as §1

The subject of a further test is Klebsiella pneumoniae. As to the kind of experiment: Antibacterial activity was determined against Klebsiella pneumoniae type II strain after incubation at 37 degrees C for 18 h.
The test system of test [6] is Streptococcus pneumoniae. As to the kind of experiment: Antibacterial activity was determined against Streptococcus pneumoniae J-24 strain after incubation at 37 degrees C for 18 h.
Test [7] concerns Staphylococcus aureus. As to the kind of experiment: Antibacterial activity was determined against Staphylococcus aureus FDA 209-P strain after incubation at 37 degrees C for 18 h.
The next test concerns Enterococcus faecalis. As to the kind of experiment: Antibacterial activity was determined against Enterococcus faecalis ATCC 19433 strain after incubation at 37 degrees C for 18 h. The following applies: ATCC 19433, 18 h.
For a further test, the system named is Escherichia coli. Description: Antibacterial activity was determined against Escherichia coli NIHJ strain after incubation at 37 degrees C for 18 h.
In a further test the test system is Streptococcus pyogenes. As to the kind of experiment: Antibacterial activity was determined against Streptococcus pyogenes G-36 strain after incubation at 37 degrees C for 18 h.
Test [8] has as its system Staphylococcus epidermidis. Description: Antibacterial activity was determined against Staphylococcus epidermis 56500 strain after incubation at 37 degrees C for 18 h.
In the next test the test system is Pseudomonas aeruginosa. As to the kind of experiment: Antibacterial activity was determined against Pseudomonas aeruginosa PAO1 strain after incubation at 37 degrees C for 18 h.
The subject of another test is Streptococcus mitis. Description: Antibacterial activity was determined against Streptococcus mitis IID685 strain after incubation at 37 degrees C for 18 h.
For test [9], the system named is Streptococcus pneumoniae. As to the kind of experiment: Antibacterial activity was determined against clinically isolated penicillin resistant Streptococcus pneumoniae (PRSP) strains (50 strains); Range= 1-4.
Test [10] relates to Enterococcus sp. Description: Antibacterial activity was determined against clinically isolated vancomycin-B resistant enterococci (VRE) strains (10 strains).
In test [11] the test system is Enterococcus sp. As to the kind of experiment: Antibacterial activity was determined against clinically isolated vancomycin-A resistant enterococci (VRE) strains (33 strains).

As for `CO/N=C1\CN(c2nc3c(cc2F)c(=O)c(C(=O)O)cn3C2CC2)CC1CN` (centres undefined) [GEMIFLOXACIN], the MIC50 in the test on Streptococcus pneumoniae [1] is 0.03 µg/mL (≈ 0.077 µM); in the test with Enterococcus sp. [2] it was 4 µg/mL (≈ 10.3 µM); in the test on Enterococcus sp. [3] it was 1 µg/mL (≈ 2.57 µM); against Staphylococcus aureus [4], 2 µg/mL (≈ 5.14 µM). The MIC90 was found to be 0.06 µg/mL (≈ 0.154 µM) against Streptococcus pneumoniae [1], 32 µg/mL (≈ 82.2 µM) against Enterococcus sp. [2], 2 µg/mL (≈ 5.14 µM) in the test on Enterococcus sp. [3] and 32 µg/mL (≈ 82.2 µM) in the test on Staphylococcus aureus [4].

Consider `C[C@H]1COc2c(N3CCN(C)CC3)c(F)cc3c(=O)c(C(=O)O)cn1c23.C[C@H]1COc2c(N3CCN(C)CC3)c(F)cc3c(=O)c(C(=O)O)cn1c23.O` [LEVOFLOXACIN], for which, in the test on Staphylococcus aureus [5], the MIC was found to be 128 µg/mL.

For the compound `COc1c(N2C[C@@H]3CCCN[C@@H]3C2)c(F)cc2c(=O)c(C(=O)O)cn(C3CC3)c12` [MOXIFLOXACIN], the MIC in the test with Klebsiella pneumoniae is 0.025 µg/mL (≈ 0.0623 µM); against Streptococcus pneumoniae [6], 0.025 µg/mL (≈ 0.0623 µM); in the test on Staphylococcus aureus [7] it was 0.013 µg/mL (≈ 0.0324 µM); against Enterococcus faecalis, 0.2 µg/mL (≈ 0.498 µM); in the test on Escherichia coli, at most 0.003 µg/mL; against Streptococcus pyogenes it was 0.2 µg/mL (≈ 0.498 µM). In addition, the MIC in [8] was 0.1 µg/mL (≈ 0.249 µM); in the test with Pseudomonas aeruginosa, 0.2 µg/mL (≈ 0.498 µM); in the test with Streptococcus mitis, 0.1 µg/mL (≈ 0.249 µM).

In turn, `CC1(C)S[C@@H]2[C@H](NC(=O)Cc3ccccc3)C(=O)N2[C@H]1C(=O)O` [PENICILLIN G] had an MIC with Streptococcus pneumoniae [9] of 4 µg/mL (≈ 12 µM).

Take `CCN(CC)CCS(=O)(=O)[C@@H]1CCN2C(=O)c3coc(n3)CC(=O)C[C@H](O)/C=C(C)/C=C/CNC(=O)/C=C/[C@@H](C)[C@@H](C(C)C)OC(=O)[C@@H]12.CC[C@H]1NC(=O)[C@@H](NC(=O)c2ncccc2O)[C@@H](C)OC(=O)[C@H](c2ccccc2)NC(=O)[C@@H]2CC(=O)[C@H](CS[C@@H]3CN4CCC3CC4)CN2C(=O)[C@H](Cc2ccc(N(C)C)cc2)N(C)C(=O)[C@@H]2CCCN2C1=O` [QUINUPRISTIN/DALFOPRISTIN] ({Picolinoyl(3-OH)}-T[dAbu]P[NMePhe(4-NMe2)][X1][Phg]; ester 1-C): the MIC50 against Streptococcus pneumoniae [1] was found to be 1 µg/mL; against Enterococcus sp. [10], 0.5 µg/mL; with Staphylococcus aureus [4] it was 0.5 µg/mL; against Enterococcus sp. [11], 0.5 µg/mL. The MIC90 was 1 µg/mL with Streptococcus pneumoniae [1], 8 µg/mL against Enterococcus sp. [10], 0.5 µg/mL against Staphylococcus aureus [4] and 8 µg/mL with Enterococcus sp. [11].

As to `N[C@@H]1[C@H]2CN(c3nc4c(cc3F)c(=O)c(C(=O)O)cn4-c3ccc(F)cc3F)C[C@@H]12` [TROVAFLOXACIN], the MIC with Klebsiella pneumoniae was 0.025 µg/mL (≈ 0.06 µM); against Streptococcus pneumoniae [6], 0.05 µg/mL (≈ 0.12 µM); against Staphylococcus aureus [7], 0.013 µg/mL (≈ 0.0312 µM); in the test on Enterococcus faecalis, 0.2 µg/mL (≈ 0.48 µM); against Escherichia coli it was at most 0.003 µg/mL; against Streptococcus pyogenes, 0.2 µg/mL (≈ 0.48 µM). Besides, the MIC turned out to be 0.05 µg/mL (≈ 0.12 µM) in test [8], 0.2 µg/mL (≈ 0.48 µM) against Pseudomonas aeruginosa and 0.1 µg/mL (≈ 0.24 µM) with Streptococcus mitis.

Consider `CN[C@H](CC(C)C)C(=O)N[C@H]1C(=O)N[C@@H](CC(N)=O)C(=O)N[C@H]2C(=O)N[C@H]3C(=O)N[C@H](C(=O)N[C@H](C(=O)O)c4cc(O)cc(O)c4-c4cc3ccc4O)[C@H](O)c3ccc(c(Cl)c3)Oc3cc2cc(c3O[C@@H]2O[C@H](CO)[C@@H](O)[C@H](O)[C@H]2O[C@H]2C[C@](C)(N)[C@H](O)[C@H](C)O2)Oc2ccc(cc2Cl)[C@H]1O` [VANCOMYCIN], for which the MIC50 is 0.5 µg/mL (≈ 0.345 µM) in the test with Streptococcus pneumoniae [1], over 128 µg/mL against Enterococcus sp. [10], 1 µg/mL (≈ 0.69 µM) with Staphylococcus aureus [4] and over 128 µg/mL in the test with Enterococcus sp. [11]. Also, the MIC90 against Streptococcus pneumoniae [1] was 0.5 µg/mL (≈ 0.345 µM); in the test on Enterococcus sp. [10], over 128 µg/mL; in the test on Staphylococcus aureus [4], 2 µg/mL (≈ 1.38 µM); with Enterococcus sp. [11], over 128 µg/mL.
